# Measurements reported in ChEMBL document CHEMBL3046864, “Synthesis and antifungal activity of a series of N-substituted [2-(2,4-dichlorophenyl)-3-(1,2,4-triazol-1-yl)]propylamines” (J Agric Food Chem, 2007).
# Calls of active or inactive are those of the source. The calls are words filed in the database; no cut-off is given here.
# Tests used:
# Pyrenophora teres = assay: Fungicidal activity against Pyrenophora teres assessed as inhibition of radial growth; format: functional, organism-based
# Procedure, shortened: (§1)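 Strains from the IPV collection were maintained on potato dextrose agar. Radial growth on PDA was measured at 100–0.1 mg L-1. % inhibition was taken from the mean difference between treated and control cultures relative to control. % inhibition was plotted on a probit scale against dose to give EC50.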
# Oculimacula yallundae = assay: Fungicidal activity against Oculimacula yallundae assessed as inhibition of radial growth; format: functional, organism-based; procedure, shortened: as §1
# Fusarium graminearum = assay: Fungicidal activity against Fusarium graminearum assessed as inhibition of radial growth; format: functional, organism-based
# Procedure, shortened: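 The Fusarium isolate came from the IPV collection and was kept on PDA. Radial growth was measured on PDA plates at 100–0.1 mg L-1. Percentage inhibition was taken from the mean difference between treated and control cultures. EC50 came from a probit plot of percentage inhibition against dose.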
# Ustilago maydis = assay: Fungicidal activity against Ustilago maydis ATCC 14826 assessed as inhibition of fungal cell count; format: functional, organism-based; details: Mycosarcoma maydis
# Procedure, shortened: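 U. maydis ATCC 14826 broth cultures were grown in Coursen and Sisler broth with compound. Growth was estimated by sporidial cell count at the end of treatment and expressed as % inhibition versus the untreated control.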
# Cercospora beticola = assay: Fungicidal activity against Cercospora beticola assessed as inhibition of radial growth; format: functional, organism-based; procedure, shortened: as §1
# Botrytis cinerea = assay: Fungicidal activity against Botryotinia fuckeliana assessed as inhibition of radial growth; format: functional, organism-based; procedure, shortened: as §1
# Phytophthora infestans = assay: Antifungal activity against Phytophthora infestans infected 125 ug/mL compound pre-treated six-leaves stage tomato plant seedlings assessed as inhibition of disease measured after 7 days post fungal inoculation; format: functional
# Procedure, shortened: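 Preventive application before inoculation. Tomato plants were sprayed with a P. infestans zoosporangia suspension (5 × 10^4 mL-1). Plants were held 24 h at 20 ± 1 °C and 100% RH, then moved to a greenhouse at 23 ± 1 °C and 70 ± 10% RH. Diseased leaf area was scored 7 days after inoculation against nontreated plants to give percentage disease inhibition.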
# Blumeria graminis = assay: Antifungal activity against Blumeria graminis f. sp. tritici infected in 125 ug/mL […] assessed as inhibition of wheat powdery mildew disease measured after 10 days post fungal inoculation; format: functional
# Puccinia recondita = assay: Antifungal activity against Puccinia recondita infected 125 ug/mL compound […] assessed as inhibition of wheat brown rust disease measured after 10 days post fungal inoculation; format: functional
# [1] = target: T1, Squalene monooxygenase (Mycosarcoma maydis) (UniProt A0A0D1C8X8); assay: Inhibition of squalene epoxidase in Ustilago maydis ATCC 14826 assessed as effect on squalene level at 0.01 to 100 mg/L measured after 18 hr post compound treatment
# T1 sequence (whole entry): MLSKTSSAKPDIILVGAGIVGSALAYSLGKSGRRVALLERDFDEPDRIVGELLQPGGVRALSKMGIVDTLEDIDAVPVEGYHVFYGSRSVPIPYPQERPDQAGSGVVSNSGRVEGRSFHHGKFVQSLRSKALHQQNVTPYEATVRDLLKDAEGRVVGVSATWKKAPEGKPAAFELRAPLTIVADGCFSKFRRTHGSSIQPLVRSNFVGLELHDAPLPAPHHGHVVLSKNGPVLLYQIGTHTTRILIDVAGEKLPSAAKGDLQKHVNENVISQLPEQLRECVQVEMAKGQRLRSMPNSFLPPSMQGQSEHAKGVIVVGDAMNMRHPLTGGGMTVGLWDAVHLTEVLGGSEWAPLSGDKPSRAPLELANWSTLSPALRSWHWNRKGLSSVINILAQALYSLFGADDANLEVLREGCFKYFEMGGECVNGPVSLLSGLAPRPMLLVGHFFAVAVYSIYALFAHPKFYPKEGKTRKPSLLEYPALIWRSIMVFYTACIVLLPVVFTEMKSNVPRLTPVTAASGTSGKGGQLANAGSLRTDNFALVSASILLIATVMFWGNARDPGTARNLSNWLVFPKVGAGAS
# Procedure, shortened: (§2)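 U. maydis was grown in Coursen and Sisler broth with compound at 0.01–100 mg L-1 for 18 h. Sporidia were harvested by centrifugation, spiked with dihydrocholesterol as a known-amount standard, and saponified in 20% KOH in 60% ethanol for 1 h at 90 °C. The unsaponifiable fraction, including squalene and 14-methyl sterols, was analysed by capillary GC-FID and GC-MS.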
# [2] = target: T2, Lanosterol 14-alpha demethylase (Mycosarcoma maydis) (UniProt P49602); assay: Inhibition of 14alpha-demethylase in Ustilago maydis ATCC 14826 assessed as increase in 14-methyl sterols levels at 0.01 to 100 mg/L measured after 18 hr post compound treatment; procedure, shortened: as §2
# T2 sequence (whole entry): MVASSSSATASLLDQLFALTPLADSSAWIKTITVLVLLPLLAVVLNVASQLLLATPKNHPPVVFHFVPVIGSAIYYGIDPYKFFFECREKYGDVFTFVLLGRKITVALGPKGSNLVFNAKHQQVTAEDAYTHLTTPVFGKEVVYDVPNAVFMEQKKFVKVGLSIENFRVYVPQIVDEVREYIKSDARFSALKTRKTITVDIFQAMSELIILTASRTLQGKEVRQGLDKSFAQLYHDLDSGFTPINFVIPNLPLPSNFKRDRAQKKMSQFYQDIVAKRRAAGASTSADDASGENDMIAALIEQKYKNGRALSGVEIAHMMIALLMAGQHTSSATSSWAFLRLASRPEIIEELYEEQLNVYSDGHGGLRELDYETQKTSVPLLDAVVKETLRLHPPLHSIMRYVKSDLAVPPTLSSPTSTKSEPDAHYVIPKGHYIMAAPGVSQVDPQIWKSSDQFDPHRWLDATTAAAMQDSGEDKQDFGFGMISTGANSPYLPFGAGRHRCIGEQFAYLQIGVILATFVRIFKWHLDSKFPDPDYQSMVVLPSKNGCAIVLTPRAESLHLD
Compound,EC50 (Pyrenophora teres) [µg/mL],EC50 (Oculimacula yallundae) [µg/mL],EC50 (Fusarium graminearum) [µg/mL],EC50 (Ustilago maydis) [µg/mL],EC50 (Cercospora beticola) [µg/mL],EC50 (Botrytis cinerea) [µg/mL],inhibition (INH) (Phytophthora infestans) [%],inhibition (INH) (Blumeria graminis) [%],inhibition (INH) (Puccinia recondita) [%],inhibition [1],inhibition [2]
Clc1ccc(C(CN(C/C=C/c2ccccc2)C/C=C/c2ccccc2)Cn2cncn2)c(Cl)c1 (centres undefined),6,> 100,> 100,0.65,12.5,> 100,–,–,–,–,–
C#CCN(CC#C)CC(Cn1cncn1)c1ccc(Cl)cc1Cl (centres undefined),2.1,2.8,9,0.14,1.1,4.9,0,35,15,–,–
CC(=O)NCC(Cn1cncn1)c1ccc(Cl)cc1Cl (centres undefined),> 100,> 100,> 100,60,> 100,> 100,–,–,–,–,–
NCC(Cn1cncn1)c1ccc(Cl)cc1Cl (centres undefined),> 100,> 100,> 100,70.3,> 100,> 100,–,–,–,–,–
Clc1ccc(C(CN(C2CC2)C2CC2)Cn2cncn2)c(Cl)c1 (centres undefined),5.5,1.2,55,0.02,0.4,7.5,0,60,10,–,–
C=CCN(CC(Cn1cncn1)c1ccc(Cl)cc1Cl)C1CC1 (centres undefined),3.2,0.8,55,0.01,0.2,4.4,–,–,–,–,–
Clc1ccc(C(CNC/C=C/c2ccccc2)Cn2cncn2)c(Cl)c1 (centres undefined),12,7.5,26,1.4,2.4,42,0,25,20,–,–
Clc1ccc(C(CN(Cc2ccccc2)Cc2ccccc2)Cn2cncn2)c(Cl)c1 (centres undefined),1.9,17,> 100,0.09,4,6,–,–,–,–,–
C#CCNCC(Cn1cncn1)c1ccc(Cl)cc1Cl (centres undefined),38,11,> 100,1.3,4,38,–,–,–,–,–
C=CCNCC(Cn1cncn1)c1ccc(Cl)cc1Cl (centres undefined),> 100,91.3,> 100,19.9,31.7,> 100,–,–,–,–,–
C/C=C/C(=O)NCC(Cn1cncn1)c1ccc(Cl)cc1Cl (centres undefined),> 100,> 100,> 100,20.7,60.5,> 100,–,–,–,–,–
O=C(NCC(Cn1cncn1)c1ccc(Cl)cc1Cl)c1ccccc1 (centres undefined),11.5,80.3,> 100,1.9,2.5,100,–,–,–,–,–
C=CCN(CC=C)CC(Cn1cncn1)c1ccc(Cl)cc1Cl (centres undefined),6.5,3.6,> 100,0.22,2.6,10,0,30,25,inactive,Active
CC(C)(C)c1ccc(CN(Cc2ccc(C(C)(C)C)cc2)CC(Cn2cncn2)c2ccc(Cl)cc2Cl)cc1 (centres undefined),> 100,> 100,> 100,9,7,> 100,–,–,–,–,–
Clc1ccc(C(CNCc2ccccc2)Cn2cncn2)c(Cl)c1 (centres undefined),30.3,23.4,> 100,11.3,2.7,> 100,–,–,–,–,–
FC(F)C(F)(F)OCC(Cn1cncn1)c1ccc(Cl)cc1Cl (centres undefined) [TETRACONAZOLE],–,–,–,–,–,0.04,0,100,100,–,–
CN(C)CC(Cn1cncn1)c1ccc(Cl)cc1Cl (centres undefined),42,6.5,> 100,2.5,8,75,–,–,–,–,–
